Reference: ChEMBL document CHEMBL1130394 (J Med Chem, 1997)

Tests used:
[1] = system: KB; test: Inhibitory concentration that reduced the viability of KB cell population by 50%.; type: functional, cell-based; conditions: Homo sapiens
In short: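 KB cells in Eagle's MEM with 10% calf serum, 37 °C, humidified 5% CO2, seeded at 3 × 10³ cells/mL and cultured 24 h. Compounds added in triplicate at several concentrations, with compound-free control wells, for 3 days. Value is the concentration reducing cell count by 50%.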

[2] = system: SK-OV-3; test: Inhibitory concentration the viability of SKOV 3 cell population by 50%.; type: functional, cell-based; conditions: Homo sapiens
[3] = system: SK-VLB; test: Inhibitory concentration that reduced the viability of SKVLB cell population by 50%.; type: functional, cell-based; conditions: Homo sapiens
[4] = system: HT-29; test: Inhibitory concentration that reduced the viability of HT 29 cell population by 50%.; type: functional, cell-based; conditions: Homo sapiens
[5] = target: T1, DNA topoisomerase 1 (Homo sapiens, UniProt P11387); test: Inhibit supercoil relaxation property of topoisomerase I.
T1 sequence (P11387 whole entry): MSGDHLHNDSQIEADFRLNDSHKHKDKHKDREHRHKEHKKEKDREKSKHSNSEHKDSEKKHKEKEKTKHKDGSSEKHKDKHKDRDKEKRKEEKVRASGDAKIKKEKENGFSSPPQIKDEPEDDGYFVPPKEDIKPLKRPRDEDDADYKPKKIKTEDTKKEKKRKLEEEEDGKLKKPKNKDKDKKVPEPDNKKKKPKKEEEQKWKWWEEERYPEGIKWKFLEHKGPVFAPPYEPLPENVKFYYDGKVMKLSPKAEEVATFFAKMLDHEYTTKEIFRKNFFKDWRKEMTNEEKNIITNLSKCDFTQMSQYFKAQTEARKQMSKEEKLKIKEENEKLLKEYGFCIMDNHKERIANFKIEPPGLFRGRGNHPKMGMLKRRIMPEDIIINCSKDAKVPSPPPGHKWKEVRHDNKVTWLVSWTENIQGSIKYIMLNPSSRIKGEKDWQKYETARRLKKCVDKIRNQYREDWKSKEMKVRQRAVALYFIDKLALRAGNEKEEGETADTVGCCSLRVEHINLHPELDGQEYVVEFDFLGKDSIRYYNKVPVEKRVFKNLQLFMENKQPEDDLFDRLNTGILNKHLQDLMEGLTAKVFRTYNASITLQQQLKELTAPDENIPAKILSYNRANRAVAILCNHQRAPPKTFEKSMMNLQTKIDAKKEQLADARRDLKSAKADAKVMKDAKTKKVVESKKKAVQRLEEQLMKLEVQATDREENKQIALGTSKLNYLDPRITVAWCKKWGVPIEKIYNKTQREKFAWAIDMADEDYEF
In short: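 Supercoiled pBR322 DNA (0.25 μg) incubated with topoisomerase I (0.5 unit) and ligand, 30 min at 37 °C. Then a further 30 min at 37 °C in SDS-containing loading buffer, agarose gel run overnight, and ethidium bromide staining. Supercoiled DNA remaining was quantified by laser densitometry of the photographic negative.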

SMILES	IC50 [1] [µM]	IC50 [2] [µM]	IC50 [3] [µM]	IC50 [4] [µM]	IC50 [5] [nM]
CCC1(O)C(=O)OCc2c1cc1n(c2=O)Cc2cc3cc(OCC(=O)ONc4cc(C(=O)Nc5cc(C(=O)Nc6cc(C(=O)NCCCN(C)C)n(COC)c6)n(COC)c5)n(COC)c4)ccc3nc2-1 (racemic)	5.5	> 10	> 10	> 10	11900
CCC1(O)C(=O)OCc2c1cc1n(c2=O)Cc2cc3ccccc3nc2-1 (single isomer, unassigned) [CAMPTOTHECIN]	0.008	0.051	0.053	0.0878	
CCC1(O)C(=O)OCc2c1cc1n(c2=O)Cc2cc3cc(OCCN)ccc3nc2-1 (centres undefined)	0.175				
CCCC(=O)Nc1cn(COC)c(C(=O)Nc2cn(COC)c(C(=O)NCCOc3ccc4nc5c(cc4c3)Cn3c-5cc4c(c3=O)COC(=O)C4(O)CC)n2)n1 (racemic)	3.08	3.2	> 10	6	2420
Cn1cc(NC(=O)c2cc(NC(=O)c3cc(NC=O)cn3C)cn2C)cc1C(=O)NCCC(=N)N [STALLIMYCIN]	8.4		> 10	54.7	2700
CCCC(=O)Nc1cc(C(=O)NCCOc2ccc3nc4c(cc3c2)Cn2c-4cc3c(c2=O)COC(=O)C3(O)CC)n(COC)c1 (centres undefined)	15.3	5.1	> 10	8.1	
Cn1cc(NC(=O)c2cc(NC(=O)CNC(=N)N)cn2C)cc1C(=O)NCCC(=N)N [NETROPSIN]	47.1		> 10	44.7	62000
CCCC(=O)Nc1cn(COC)c(C(=O)NCCOc2ccc3nc4c(cc3c2)Cn2c-4cc3c(c2=O)COC(=O)C3(O)CC)n1 (centres undefined)	1	1.3	> 10	6.9	2380
CCCC(=O)Nc1ccc(C(=O)Nc2cc(C(=O)Nc3cc(C(=O)NCCOc4ccc5nc6c(cc5c4)Cn4c-6cc5c(c4=O)COC(=O)C5(O)CC)n(COC)c3)n(COC)c2)n1COC (racemic)	5.09	3.6	> 10	7.1	
CCC1(O)C(=O)OCc2c1cc1n(c2=O)Cc2cc3cc(OCC(=O)ONc4cc(C(=O)Nc5cc(C(=O)NCCCN(C)C)n(COC)c5)n(COC)c4)ccc3nc2-1 (racemic)	0.663	> 10	> 10	> 10	
COc1cccc2c1C(=O)c1c(O)c3c(c(O)c1C2=O)C[C@@](O)(C(=O)CO)C[C@@H]3O[C@H]1C[C@H](N)[C@H](O)[C@H](C)O1 [DOXORUBICIN]	0.015	0.0251	6.54	0.28	
CCCC(=O)Nc1cc(C(=O)Nc2cc(C(=O)NCCOc3ccc4nc5c(cc4c3)Cn3c-5cc4c(c3=O)COC(=O)C4(O)CC)n(COC)c2)n(COC)c1 (racemic)	3.25	> 10	> 10	> 10	16600
CCC1(O)C(=O)OCc2c1cc1n(c2=O)Cc2cc3cc(OCCNC(=O)c4cc(NC(=O)c5cc(NC(=O)c6ccc(NC(=O)CCCN(C)C)n6COC)cn5COC)cn4COC)ccc3nc2-1 (racemic)	1	9.7	> 10	> 10	1970
CCC1(O)C(=O)OCc2c1cc1n(c2=O)Cc2cc3cc(OCCNC(=O)c4cc(NC(=O)c5cc(NC(=O)CCCN(C)C)cn5COC)cn4COC)ccc3nc2-1 (racemic)	6.29	4.3	> 10	6.2	4820
CCC1(O)C(=O)OCc2c1cc1n(c2=O)Cc2cc3cc(OCC(=O)O)ccc3nc2-1 (centres undefined)	0.25	1.2	2.1	2.8	1120
CCC1(O)C(=O)OCc2c1cc1n(c2=O)Cc2cc3cc(OCCNC(=O)c4cc(NC(=O)CCCN(C)C)cn4COC)ccc3nc2-1 (centres undefined)	5.68	1.5	3.5	3.4	2600
